The text below walks through data of ChEMBL document CHEMBL1949587 (Bioorg Med Chem, 2012).

The structures appear in SMILES notation. ≈ marks a conversion by molar mass, not a printed value. Calls of active or inactive are those of the source. No cut-off for these calls is given here.

Data set [1] concerns HUVEC. Kind of data set: Antiangiogenic activity in HUVEC assessed as inhibition of VEGF-induced cell proliferation after 4 days. It counts as functional, cell-based. The note with it: Homo sapiens, 96 h. Put shortly: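 HUVECs maintained in RPMI1640 with 10% FCS, 50 μg/mL heparin and ECGS, then seeded at 3000 cells/well in RPMI1640 with 5% FCS and 20 ng/mL VEGF, with compound at serially diluted concentrations. Incubated at 37 °C, 5% CO₂. Read-out is Cell Counting Kit-8, absorbance at 450 nm. Inhibition = (1−T/C)×100 against untreated control.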

Data set [2] concerns Calu-6. The data set can be described thus: Antitumor activity against human Calu6 cells xenografted in BALB/c mouse assessed as tumor growth inhibition at 300 mg/kg, po for 11 days relative to control. It counts as functional. The note with it: Calu-6, 264 h, read-out: TGI. The gist of the method: (§1)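 Calu-6 cells in Hanks' balanced salt solution implanted s.c. in the flank of female Balb/c nude mice, 5.0×10⁶ per mouse. Oral dosing once daily for 11 days, starting at tumor volume 150 mm³. Volume = 1/2 × long × short². Tumor growth inhibition taken from change in volume of the treated group against change in controls.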

Data set [3] can be described thus: Clearance in mouse liver microsome at 5 uM after 60 mins by LC-MS/MS analysis. The following applies: liver microsomes, read-out: CLH. The class given is ADME. Put shortly: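 Test compound at 5 µM incubated with mouse liver microsomes, 1.0 mg protein/mL, in 50 mM potassium phosphate pH 7.4 at 37 °C. Started by adding NADPH generating system (glucose 6-phosphate 3.2 mM, β-NADP 2.6 mM, MgCl2 6.5 mM). Substrate depletion measured against internal standard. Intrinsic clearance is the first-order decay constant normalized to protein.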
(Liver microsomes are a subcellular fraction often used to study metabolism.)

Data set [4] in a line: Solubility of the compound in fasted state simulated intestinal fluid at 10 mM after 2 hrs by HPLC-UV analysis. The class given is physicochemical. Put shortly:
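Triplicate samples made from 10 mM DMSO stocks. DMSO evaporated (1 h), residue dissolved in FaSSIF and shaken 2 h. Solutions filtered, filtrate analysed by UV or HPLC-UV against a four-point calibration curve from the stocks. Result in µg/mL.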

The test system of another data set is HCT-116. The data set can be described thus: Antiproliferative activity against human HCT116 cells. The class given is cell-based.
Data set [5] relates to HUVEC. The data set can be described thus: Selectivity ratio of IC50 for human HCT116 cells to IC50 for HUVEC cells.
A short description of data set [6]: Lipophilicity, log D of the compound at pH 7. The class given is physicochemical. The following applies: buffer.
Data set [7] deals with Vascular endothelial growth factor receptor 2 (Homo sapiens, UniProt P35968). The data set can be described thus: Inhibition of VEGFR2.
Vascular endothelial growth factor receptor 2, sequence (P35968 whole entry): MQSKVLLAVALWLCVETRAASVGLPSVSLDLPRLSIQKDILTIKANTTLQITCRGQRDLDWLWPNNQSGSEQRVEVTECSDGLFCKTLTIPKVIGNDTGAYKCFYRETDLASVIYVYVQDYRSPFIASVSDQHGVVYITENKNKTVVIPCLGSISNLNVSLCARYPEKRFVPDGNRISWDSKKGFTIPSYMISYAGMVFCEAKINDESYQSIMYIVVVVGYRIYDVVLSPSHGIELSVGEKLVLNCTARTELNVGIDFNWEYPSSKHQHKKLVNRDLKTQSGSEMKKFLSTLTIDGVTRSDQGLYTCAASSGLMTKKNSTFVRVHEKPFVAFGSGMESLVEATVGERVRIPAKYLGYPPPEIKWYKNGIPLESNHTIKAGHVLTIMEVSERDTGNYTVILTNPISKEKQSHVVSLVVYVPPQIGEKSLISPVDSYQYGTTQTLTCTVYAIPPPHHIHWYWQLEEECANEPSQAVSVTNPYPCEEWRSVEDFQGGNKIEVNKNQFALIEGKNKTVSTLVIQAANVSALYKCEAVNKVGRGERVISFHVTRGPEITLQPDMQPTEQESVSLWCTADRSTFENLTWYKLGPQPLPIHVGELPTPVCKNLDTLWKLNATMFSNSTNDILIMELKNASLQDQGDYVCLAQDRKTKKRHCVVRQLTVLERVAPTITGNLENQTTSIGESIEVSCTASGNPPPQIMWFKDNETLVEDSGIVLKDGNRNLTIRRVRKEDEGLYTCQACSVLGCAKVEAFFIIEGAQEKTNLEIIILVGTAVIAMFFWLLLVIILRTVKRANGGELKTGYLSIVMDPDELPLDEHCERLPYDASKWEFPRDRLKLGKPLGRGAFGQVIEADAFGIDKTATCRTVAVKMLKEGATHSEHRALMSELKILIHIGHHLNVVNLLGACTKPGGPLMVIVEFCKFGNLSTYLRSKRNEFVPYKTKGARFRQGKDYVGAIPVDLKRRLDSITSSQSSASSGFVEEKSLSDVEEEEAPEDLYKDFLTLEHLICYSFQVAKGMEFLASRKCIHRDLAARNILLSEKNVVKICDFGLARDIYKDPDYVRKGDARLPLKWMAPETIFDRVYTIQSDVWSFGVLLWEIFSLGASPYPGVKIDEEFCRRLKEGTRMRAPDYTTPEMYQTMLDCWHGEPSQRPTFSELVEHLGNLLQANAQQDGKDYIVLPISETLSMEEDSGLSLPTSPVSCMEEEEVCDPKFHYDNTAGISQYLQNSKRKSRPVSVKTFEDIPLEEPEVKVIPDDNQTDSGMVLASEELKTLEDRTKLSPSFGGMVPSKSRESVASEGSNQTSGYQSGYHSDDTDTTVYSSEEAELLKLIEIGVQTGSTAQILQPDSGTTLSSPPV
In data set [8] the test system is Calu-6. The data set can be described thus: Antiangiogenic activity in human Calu6 cells xenografted in BALB/c mouse assessed as microvessel density reduction at 300 mg/kg, po after 11 days by immunohistochemical staining method. The class given is functional. On the set-up: scale not given: the % may be the effect or the level left. The gist of the method:
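Female Balb/c nude mice given Calu-6 cells s.c. in the flank, 5.0×10⁶ cells per mouse. Dosing was oral, once daily for 11 days, starting once tumors reached 150 mm³. Tumors taken 24 h after the last dose and frozen-sectioned from the mid-portion. Vessels stained with anti-mouse CD31 and counted by image analysis. Density decrease expressed against control.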
In general terms: Xenograft models place foreign cells or tissue in a host animal.

Data set [9] has as its system Calu-6. Kind of data set: Antitumor activity against human Calu6 cells xenografted in BALB/c mouse assessed as tumor growth inhibition at 600 mg/kg, po for 11 days relative to control. The class given is functional. The following applies: Calu-6, 264 h, read-out: TGI. Put shortly:
as §1

Data set [10] concerns Calu-6. The data set can be described thus: Antitumor activity against human Calu6 cells xenografted in BALB/c mouse assessed as tumor growth inhibition at 80 mg/kg, po qd for 11 days. The class given is functional, organism-based. On the set-up: dose 80 mg/kg. Put shortly:
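Female Balb/c nude mice carried s.c. flank Calu-6 xenografts, 5.0×10⁶ cells in Hanks' solution. At 200 mm³, mice were randomized into 4 groups (n = 5): vehicle, 150 mg/kg, sunitinib 80 mg/kg, or both. Each group dosed orally once daily for 11 days. Volume = 1/2 × long × short². Inhibition from volume change against control.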

Data set [11] can be described thus: Toxicity in human Calu6 cells xenografted po dosed BALB/c mouse assessed as body weight change administered qd for 11 days. The note with it: in vivo.
Setting [12] is: dose 600 mg/kg, in the assay text read “600 mg/kg” for “300 mg/kg”.

Usually IC50 stands for the concentration that inhibits the measured activity by half. Usually solubility stands for the dissolved amount per volume that the medium holds. The term logD denotes the decadic logarithm of the distribution of all forms, ionised or not, between an organic phase and buffer at a given pH.

On to `COc1ccc(C(N)=O)cc1/C=C/c1ccc(Cl)cc1`, for which the IC50 is 0.087 µM in the data set on HUVEC [1], 7.1 µM in the data set with HCT-116 and above 50 µM in [7]. Further, the inhibition in vivo at 300 mg/kg in the data set with Calu-6 [2] is 71%. The microsomal CLint at 5 µM in [3] was 110 µL/min/mg. This molecule also displayed a solubility at 2 h, 10000 µM in data set [4] of 16 µg/mL (≈ 55.6 µM). Moreover, the “Ratio IC50” value in the data set on HUVEC [5] is reported as 82. For the same molecule, the logD in data set [6] came out at 4. Also, the Activity in the data set on Calu-6 [8] (dose 300 mg/kg) is 60%.

In the case of `COc1ccc(C(N)=O)cc1COc1ccc(Cl)cc1`, the IC50 was 0.66 µM with HUVEC [1], above 50 µM in the data set with HCT-116 and above 50 µM in data set [7]. Moreover, in data set [3], the microsomal CLint at 5 µM is 97 µL/min/mg. Moreover, in the data set on HUVEC [5], the “Ratio IC50” value is above 75. The inhibition in vivo at 600 mg/kg in the data set on Calu-6 [9] was 62%. Also, in the data set on Calu-6 [8] (setting [12]), the Activity was determined as 27%.

Take `COc1ccc(C(C)=O)cc1COc1ccc(Cl)c(C)c1`: the IC50 in the data set with HUVEC [1] is 1.3 µM; with HCT-116, 34 µM; in data set [7], above 50 µM. Further, the “Ratio IC50” value with HUVEC [5] is listed as 26. For the same molecule, in the data set with Calu-6 [9], the inhibition in vivo at 600 mg/kg amounted to 34%. The Activity in the data set on Calu-6 [8] (setting [12]) is reported as 15%.

As to `COc1ccc(C(N)=O)cc1COc1ccc(Cl)c(C)c1`, the IC50 in the data set with HUVEC [1] was 0.64 µM; in the data set on HCT-116, above 50 µM; in [7], above 50 µM. For the same molecule, in data set [3], the microsomal CLint at 5 µM came to 414 µL/min/mg. The “Ratio IC50” value with HUVEC [5] is listed as above 78. Further, in the data set with Calu-6 [9], the inhibition in vivo at 600 mg/kg was 14%. Besides, the Activity with Calu-6 [8] (setting [12]) is 0%.

Consider `CCN(CC)CCNC(=O)c1c(C)[nH]c(/C=C2\C(=O)Nc3ccc(F)cc32)c1C` [SUNITINIB], for which the TGI entry in the data set with Calu-6 [10] is “Active”. The MTD at 264 h in data set [11] is 80 mg/kg.

In the case of `COc1ccc(C(=O)NCCO)cc1/C=C/c1ccc(Cl)cc1`, the IC50 in the data set with HUVEC [1] was 0.91 µM; with HCT-116, 17 µM. The microsomal CLint at 5 µM in data set [3] turned out to be 73 µL/min/mg. The solubility at 2 h, 10000 µM in data set [4] was 16 µg/mL (≈ 48.2 µM). In addition, the “Ratio IC50” value in the data set on HUVEC [5] is recorded as 19.

As to `COc1ccc(C(=O)NC(CO)CO)cc1/C=C/c1ccc(Cl)cc1`, the IC50 stood at 1.5 µM in the data set with HUVEC [1] and 14 µM in the data set on HCT-116. The microsomal CLint at 5 µM in data set [3] came to 8 µL/min/mg. This molecule also came in with a solubility at 2 h, 10000 µM in data set [4] of 251 µg/mL (≈ 694 µM). Besides, the “Ratio IC50” value in the data set with HUVEC [5] was found to be 9.3.

On to `COc1ccc(C(N)=O)cc1/C=C\c1ccc(Cl)cc1`, for which the results for the IC50 in the data set on HUVEC [1] and in the data set on HCT-116 were 2.9 µM and 29 µM, respectively. Besides, the microsomal CLint at 5 µM in [3] came out at 544 µL/min/mg. The molecule also showed a solubility at 2 h, 10000 µM in data set [4] of 137 µg/mL (≈ 476 µM). In the data set with HUVEC [5], the “Ratio IC50” value worked out at 10.
